Results on 32 compounds are retold here after ChEMBL document CHEMBL1141100, “Design and synthesis of specific probes for human 5-HT4 receptor dimerization studies” (J Med Chem, 2005).

Assay [1] concerns the target T1, 5-hydroxytryptamine receptor 4 (Homo sapiens, UniProt Q13639). Kind of assay: Percent cAMP production in C6 glial cells expressing human 5-hydroxytryptamine 4 receptor. In kind it is functional, cell-based. The method in brief: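 Confluent C6 cells stably expressing human 5-HT4(e) receptor were serum-starved 4 h, then preincubated 15 min with 5 mM theophylline and 10 μM pargyline. Compounds (seven concentrations, 10^-10 to 10^-5) and/or 5-HT (1 μM) were added for 15 min at 37 °C. Stopped with 20% perchloric acid, neutralized, and cAMP measured by radioimmunoassay.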
On the technique in general: Changes in cAMP serve as a functional read-out for many G protein-coupled receptors.

The target in assay [2] is T1, 5-hydroxytryptamine receptor 4. Kind of assay: Binding affinity for 5-HT4 receptor using [3H]GR-113808.

T1 sequence (Q13639 whole entry): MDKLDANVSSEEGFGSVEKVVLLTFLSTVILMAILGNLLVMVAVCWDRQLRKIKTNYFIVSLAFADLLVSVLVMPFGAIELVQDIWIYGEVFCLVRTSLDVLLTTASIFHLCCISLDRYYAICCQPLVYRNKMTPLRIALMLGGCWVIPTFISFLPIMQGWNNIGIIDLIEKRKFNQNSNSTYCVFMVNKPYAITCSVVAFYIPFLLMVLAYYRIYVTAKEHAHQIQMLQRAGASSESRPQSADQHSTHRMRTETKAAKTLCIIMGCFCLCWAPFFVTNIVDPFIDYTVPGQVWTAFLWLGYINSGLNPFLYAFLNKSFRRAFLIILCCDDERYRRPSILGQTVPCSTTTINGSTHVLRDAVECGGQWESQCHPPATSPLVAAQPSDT

For the compound `COc1cc(N)c(Cl)cc1C(=O)OCCN1CCC(C(=O)NCCCCCNC(=O)C2CCN(CCOC(=O)c3cc(Cl)c(N)cc3OC)CC2)CC1`, in assay [1], the cAMP amounted to 5%. The compound further had a Ki in assay [2] of 5 nM.
Compound `COc1cc(N)c(Cl)cc1C(=O)OCCN1CCC(NC(=O)CCCCCCCCCCC(=O)NC2CCN(CCOC(=O)c3cc(Cl)c(N)cc3O)CC2)CC1` showed a cAMP in assay [1] of 20%. Affinity in assay [2] was put at a Ki of 16 nM.
The compound `COc1cc(N)c(Cl)cc1C(=O)OCCN1CCC(NC(=O)CCc2ccc3c(c2)oc2cc(CCC(=O)NC4CCN(CCOC(=O)c5cc(Cl)c(N)cc5OC)CC4)ccc23)CC1` yielded a cAMP in assay [1] of 23%. The Ki in assay [2] was found to be 47 nM.
Consider `COc1cc(N)c(Cl)cc1C(=O)OCCN1CCC(C(=O)NCCOCCNC(=O)C2CCN(CCOC(=O)c3cc(Cl)c(N)cc3OC)CC2)CC1`, for which the cAMP in assay [1] turned out to be 0%. In assay [2], this compound returned a Ki of 19 nM.
Turning to `COc1cc(N)c(Cl)cc1C(=O)OCCN1CCC(NC(=O)CCCCCCCCCCC(=O)NC2CCN(Cc3ccccc3)CC2)CC1`, the cAMP in assay [1] was 35%. Besides, the Ki in assay [2] was 14 nM.
On to `COc1cc(N)c(Cl)cc1C(=O)OCCN1CCCCC1`, for which, in assay [1], the cAMP was determined as 45%.
With `COc1cc(N)c(Cl)cc1C(=O)OCCN1CCC(C(=O)NCCCOCCOCCOCNC(=O)C2CCN(CCOC(=O)c3cc(Cl)c(N)cc3OC)CC2)CC1`, the cAMP in assay [1] was found to be 0%. The affinity in assay [2], expressed as Ki, was 6 nM.
`COc1cc(N)c(Cl)cc1C(=O)OCCN1CCC(NC(=O)CCC(=O)NC2CCN(CCOC(=O)c3cc(Cl)c(N)cc3OC)CC2)CC1`: the cAMP in assay [1] is 47%. In assay [2], this compound showed a Ki of 21 nM.
Consider `COc1cc(N)c(Cl)cc1C(=O)OCCN1CCC(NC(=O)CCCCCCCCCCNc2nc(NCCCCCCCCCCC(=O)NC3CCN(CCOC(=O)c4cc(Cl)c(N)cc4OC)CC3)nc(NCc3ccccc3)n2)CC1`, for which, in assay [1], the cAMP worked out at 12%. The Ki in assay [2] was determined as 113 nM.
Consider `COc1cc(N)c(Cl)cc1C(=O)OCCN1CCC(NC(=O)CCCNC(=O)C2CCN(CCOC(=O)c3cc(Cl)c(N)cc3OC)CC2)CC1`, for which the cAMP in assay [1] was determined as 42%. This compound also returned a Ki in assay [2] of 31 nM.
`COc1cc(N)c(Cl)cc1C(=O)OCCN1CCC(CCNC(=O)CCCC(=O)NCCC2CCN(CCOC(=O)c3cc(Cl)c(N)cc3OC)CC2)CC1` displayed a cAMP in assay [1] of 24%.
The compound `COc1cc(N)c(Cl)cc1C(=O)OCCN1CCC(NC(=O)CCCCCCCCCCN)CC1` showed a cAMP in assay [1] of 50%. This compound also came in with a Ki in assay [2] of 13 nM.
Compound `COc1cc(N)c(Cl)cc1C(=O)OCCN1CCN(C(=O)CCCCCC(=O)N2CCN(CCOC(=O)c3cc(Cl)c(N)cc3OC)CC2)CC1` yielded a Ki in assay [2] of 488 nM.
Compound `COc1cc(N)c(Cl)cc1C(=O)OCCN1CCC(CCNC(=O)CCCCCC(=O)NCCC2CCN(CCOC(=O)c3cc(Cl)c(N)cc3OC)CC2)CC1` displayed a cAMP in assay [1] of 31%. The compound further showed an inhibition constant (Ki) in assay [2] of 11 nM.
On to `COc1cc(N)c(Cl)cc1C(=O)OCCN1CCC(NC(=O)CCCCCC(=O)NC2CCN(CCOC(=O)c3cc(Cl)c(N)cc3OC)CC2)CC1`, for which the cAMP in assay [1] turned out to be 26%. This compound gave a Ki in assay [2] of 9 nM.
Regarding `COc1cc(N)c(Cl)cc1C(=O)OCCN1CCC(C(=O)NCCNC(=O)C2CCN(CCOC(=O)c3cc(Cl)c(N)cc3OC)CC2)CC1`, the cAMP in assay [1] was 3%. For the same compound, in assay [2], affinity was put at a Ki of 37 nM.
In assay [1], `COc1cc(N)c(Cl)cc1C(=O)OCCN1CCC(CCNC(=O)CCC(=O)NCCC2CCN(CCOC(=O)c3cc(Cl)c(N)cc3OC)CC2)CC1` gave a cAMP of 15%. Besides, in assay [2], the affinity corresponds to a Ki of 5 nM.
Regarding `COc1cc(N)c(Cl)cc1C(=O)OCCN1CCC(C(=O)NCCCNC(=O)C2CCN(CCOC(=O)c3cc(Cl)c(N)cc3OC)CC2)CC1`, in assay [1], the cAMP is 13%. The same compound registered a Ki in assay [2] of 13 nM.
Turning to `COc1cc(N)c(Cl)cc1C(=O)OCCN1CCN(C(=O)CCCCCCCCCCC(=O)N2CCN(CCOC(=O)c3cc(Cl)c(N)cc3OC)CC2)CC1`, in assay [2], the Ki was 200 nM.
Compound `COc1cc(N)c(Cl)cc1C(=O)OCCN1CCC(CNC(=O)CCCCCCCCCCC(=O)NCC2CCN(CCOC(=O)c3cc(Cl)c(N)cc3OC)CC2)CC1` yielded a cAMP in assay [1] of 21%. In addition, the Ki in assay [2] is 22 nM.
In turn, `COc1cc(N)c(Cl)cc1C(=O)OCCN1CCC(NC(=O)CCNC(=O)C2CCN(CCOC(=O)c3cc(Cl)c(N)cc3OC)CC2)CC1` yielded a cAMP in assay [1] of 10%. Moreover, affinity in assay [2] was put at a Ki of 24 nM.
As to `COc1cc(N)c(Cl)cc1C(=O)OCCN1CCC(C(=O)NCCCCCCCCCCNC(=O)C2CCN(CCOC(=O)c3cc(Cl)c(N)cc3OC)CC2)CC1`, the cAMP in assay [1] was found to be 8%. Affinity in assay [2] was put at a Ki of 8 nM.
Taken in the same sequence, the figures for `COc1cc(N)c(Cl)cc1C(=O)OCCN1CCC(C(=O)NCc2cccc(CNC(=O)C3CCN(CCOC(=O)c4cc(Cl)c(N)cc4OC)CC3)c2)CC1` were 16% and 5 nM.
As for `COc1cc(N)c(Cl)cc1C(=O)OCCN1CCC(CNC(=O)CCC(=O)NCC2CCN(CCOC(=O)c3cc(Cl)c(N)cc3OC)CC2)CC1`, the cAMP in assay [1] is 16%. In assay [2], the Ki is 7 nM.
On to `COc1cc(N)c(Cl)cc1C(=O)OCCN1CCC(NC(=O)CCCCCCCCCCNC(=O)C2CCN(CCOC(=O)c3cc(Cl)c(N)cc3OC)CC2)CC1`, for which the cAMP in assay [1] is 5%. Also, the affinity in assay [2], expressed as Ki, was 20 nM.
`COc1cc(N)c(Cl)cc1C(=O)OCCN1CCC(CNC(=O)CCCCCC(=O)NCC2CCN(CCOC(=O)c3cc(Cl)c(N)cc3OC)CC2)CC1`: the cAMP in assay [1] came to 20%. For the same compound, the Ki in assay [2] is 26 nM.
The compound `COc1cc(N)c(Cl)cc1C(=O)OCCN1CCC(NC(=O)CCCCCCCCCCN(CCCCCCCCCCC(=O)NC2CCN(CCOC(=O)c3cc(Cl)c(N)cc3OC)CC2)CC(=O)NCC2CCNCC2)CC1` had a cAMP in assay [1] of 10%. In assay [2], this compound showed a Ki of 50 nM.
Taken in the same sequence, the figures for `COc1cc(N)c(Cl)cc1C(=O)OCCN1CCC(NC(=O)CCCCCNC(=O)C2CCN(CCOC(=O)c3cc(Cl)c(N)cc3OC)CC2)CC1` were 46% and 7 nM.
`COc1cc(N)c(Cl)cc1C(=O)OCCN1CCC(CNC(=O)CCCC(=O)NCC2CCN(CCOC(=O)c3cc(Cl)c(N)cc3OC)CC2)CC1` displayed a cAMP in assay [1] of 20%. Further, the Ki in assay [2] amounted to 13 nM.
For `COc1cc(N)c(Cl)cc1C(=O)OCCN1CCC(C(=O)NCCOCCOCCNC(=O)C2CCN(CCOC(=O)c3cc(Cl)c(N)cc3OC)CC2)CC1`, the cAMP in assay [1] was 3%. In assay [2], this compound came in with a Ki of 3 nM.
For the compound `COc1cc(N)c(Cl)cc1C(=O)OCCN1CCC(NC(=O)CCCC(=O)NC2CCN(CCOC(=O)c3cc(Cl)c(N)cc3OC)CC2)CC1`, the cAMP in assay [1] came to 32%. The compound also gave a Ki in assay [2] of 5 nM.
Consider `COc1cc(N)c(Cl)cc1C(=O)OCCN1CCC(CCNC(=O)CCCCCCCCCCC(=O)NCCC2CCN(CCOC(=O)c3cc(Cl)c(N)cc3OC)CC2)CC1`, for which the cAMP in assay [1] was determined as 6%. This compound came in with a Ki in assay [2] of 9 nM.

For orientation: Ki means the equilibrium dissociation constant of an inhibitor or competing ligand from its target. Lower therefore signals tighter binding.
